According to ChEMBL document CHEMBL1149756, “Synthesis and antiprotozoal activities of simplified analogs of naphthylisoquinoline alkaloids” (Eur J Med Chem, 2008):
≈ marks a conversion by molar mass, not a printed value. Calls of active or inactive are those of the source. No cut-off for these calls is given here.

Assays:
Leishmania donovani [1] = assay: Antileishmanial activity against Leishmania donovani infected in mouse peritoneal macrophages after 96 hrs; assay type: functional, organism-based
In short: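 L. donovani amastigotes from axenic culture grown at pH 5.4, 1.2 × 10⁵ per well added to macrophages; free amastigotes removed after 4 h and medium replaced. Compound dilutions added next day, 96 h incubation. Slides methanol-fixed 10 min, stained with 10% Giemsa; infected and non-infected macrophages counted, infection rates versus controls. Means of at least two independent assays in duplicate.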

L6 = assay: Cytotoxicity against rat L6 cells after 4 days; assay type: cell-based; settings: L6, 96 h
In short: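 Non-infected L6 cells seeded at 2000 cells/well in RPMI 1640, 10% FBS, 2 mM L-glutamine, exposed to serial drug dilutions 4 d at 37 °C, 5% CO₂. […] after 2–4 h. IC50 from sigmoidal inhibition curve; means of at least two independent assays in duplicate.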

Trypanosoma cruzi = assay: Antitrypanosomal activity against Trypanosoma cruzi Tulahuen C2C4 trypomastigotes infected in rat L6 cells after 4 days
Leishmania donovani [2] = assay: Antileishmanial activity against Leishmania donovani amastigotes infected in mouse peritoneal macrophages after 96 hrs
[3] = Therapeutic index, ratio of IC50 for rat L6 cells to IC50 for Leishmania donovani; assay type: cell-based; settings: read-out: Ratio IC50
Leishmania donovani [4] = assay: Antileishmanial activity against Leishmania donovani axenic amastigotes
[5] = Therapeutic index, ratio of IC50 for rat L6 cells to IC50 for Trypanosoma cruzi
[6] = Therapeutic index, ratio of IC50 for rat L6 cells to IC50 for Trypanosoma cruzi C2C4; assay type: cell-based; settings: read-out: Ratio IC50

SMILES	IC50 (Leishmania donovani [1]) [µg/mL]	IC50 (L6) [µg/mL]	IC50 (Trypanosoma cruzi) [µg/mL]	IC50 (Leishmania donovani [2]) [µg/mL]	selectivity ratio [3]	Activity (Leishmania donovani [4])	selectivity ratio [5]	selectivity ratio [6]
COc1cc(OC)c2c(c1Br)CC(C)(C)NC2	0.628 (≈ 2.09 µM)	> 90	40.7 (≈ 136 µM)	> 10				
COc1cc2c(c(OC)c1)C=NC(C)(C)C2	> 5	> 90	59.1 (≈ 270 µM)	18.3 (≈ 83.5 µM)				
COc1cc2c(c(OC)c1)CNC(C)(C)C2	3.46 (≈ 15.6 µM)	> 90	> 90	> 30				
COc1cc(OS(=O)(=O)C(F)(F)F)cc2c1CN(Cc1ccccc1)C(C)(C)C2	4.67 (≈ 10.9 µM)	> 90	44.8 (≈ 104 µM)		> 19.2	inactive		
O=C(Cn1ccnc1[N+](=O)[O-])NCc1ccccc1 [BENZNIDAZOLE]			0.25 (≈ 0.961 µM)				> 360	
COc1cc(OC)c(-c2ccc(O)cc2)c2c1CNC(C)(C)C2	> 5	28.2 (≈ 90 µM)	45.2 (≈ 144 µM)	12.8 (≈ 40.7 µM)				
COc1ccc(I)c2c1CNC(C)(C)C2	0.341 (≈ 1.08 µM)	83.9 (≈ 265 µM)	10 (≈ 31.5 µM)			inactive		
COc1cc(OC)c2c(c1Br)CC(C)(C)N=C2C	0.377 (≈ 1.21 µM)	57.5 (≈ 184 µM)	19.8 (≈ 63.4 µM)	18.9 (≈ 60.5 µM)	152			
COc1cccc2c1CNC(C)(C)C2	> 5	> 90	33 (≈ 173 µM)			inactive		
COc1cc(OC)c2c(c1Br)CC(C)(C)N(Cc1ccccc1)C2	0.424 (≈ 1.09 µM)	84.8 (≈ 217 µM)	5.8 (≈ 14.9 µM)	4.2 (≈ 10.8 µM)	200		14.6	20.2
COc1ccc(-c2c(OC)cc(OC)c3c2CC(C)(C)N=C3C)cc1	> 5	43.4 (≈ 128 µM)	3.6 (≈ 10.6 µM)	> 30			12.1	
COc1ccc(-c2ccc(O)cc2CO)c2c1CNC(C)(C)C2	3.55 (≈ 11.3 µM)	> 90	> 30	> 30				
COc1cc2c(c(OC)c1)C(C)=NC(C)(C)C2	4.06 (≈ 17.4 µM)	> 90	44.8 (≈ 192 µM)	18.2 (≈ 78 µM)	> 22.2			
COc1cc2c(c(OC)c1)CN(Cc1ccccc1)C(C)(C)C2	1.4 (≈ 4.48 µM)	> 90	20.1 (≈ 64.5 µM)	> 10	> 64.5			
COc1cc(OC)c(-c2ccc(O)c3ccccc23)c2c1CNC(C)(C)C2	0.349 (≈ 0.96 µM)	8.4 (≈ 23.1 µM)	5.5 (≈ 15.1 µM)	5.2 (≈ 14.3 µM)	24.1		1.53	1.62
COc1cc(O)cc2c1CN(Cc1ccccc1)C(C)(C)C2	0.521 (≈ 1.75 µM)	79.6 (≈ 268 µM)	22.7 (≈ 76.3 µM)	30 (≈ 101 µM)	153			
CCN(CC)CCCC(C)Nc1ccnc2cc(Cl)ccc12 (centres undefined) [CHLOROQUINE]	0.23 (≈ 0.719 µM)				1090			
COc1cc(OC)c2c(c1I)CC(C)(C)NC2	0.463 (≈ 1.33 µM)	33.2 (≈ 95.6 µM)	37.7 (≈ 109 µM)	> 10				
COc1ccc(I)c2c1CN(Cc1ccccc1)C(C)(C)C2	3.87 (≈ 9.49 µM)	30 (≈ 73.7 µM)	5.2 (≈ 12.8 µM)		7.8	inactive	5.77	
COc1cc([C@@H]2c3cc4c(cc3[C@H](O)[C@H]3COC(=O)[C@H]23)OCO4)cc(OC)c1OC [PODOFILOX]		0.006 (≈ 0.0145 µM)						
COc1cc(OC)c2c(c1I)CC(C)(C)N(Cc1ccccc1)C2	1.02 (≈ 2.34 µM)	66 (≈ 151 µM)	3.7 (≈ 8.46 µM)	2.4 (≈ 5.49 µM)	64.5		17.8	27.5
